Experiment [1] concerns untransfected HEK293 cells. In words: fura-2 assay of [Ca2+]i in untransfected HEK293 cells. Type of experiment: cell-based, human. Conditions: DG2 0.1–10 μM; ADP 20 μM positive control. The gist of the method: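 Trypsinized HEK293 cells plated on rat tail collagen-coated 96-well plates and loaded with fura-2 AM. Read in kinetic mode on a fluorescence plate reader. Test solutions added by automated pipetting at 100 s. Data sampled at 6 s intervals over 300 s. Read-out: percent change in 340/380 ratio after baseline subtraction. Each experiment repeated at least three times.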

The target in a further experiment is T1, CCK2i4svR (Homo sapiens, UniProt P32239).
T1 sequence (P32239 1-516 isoform P32239-2): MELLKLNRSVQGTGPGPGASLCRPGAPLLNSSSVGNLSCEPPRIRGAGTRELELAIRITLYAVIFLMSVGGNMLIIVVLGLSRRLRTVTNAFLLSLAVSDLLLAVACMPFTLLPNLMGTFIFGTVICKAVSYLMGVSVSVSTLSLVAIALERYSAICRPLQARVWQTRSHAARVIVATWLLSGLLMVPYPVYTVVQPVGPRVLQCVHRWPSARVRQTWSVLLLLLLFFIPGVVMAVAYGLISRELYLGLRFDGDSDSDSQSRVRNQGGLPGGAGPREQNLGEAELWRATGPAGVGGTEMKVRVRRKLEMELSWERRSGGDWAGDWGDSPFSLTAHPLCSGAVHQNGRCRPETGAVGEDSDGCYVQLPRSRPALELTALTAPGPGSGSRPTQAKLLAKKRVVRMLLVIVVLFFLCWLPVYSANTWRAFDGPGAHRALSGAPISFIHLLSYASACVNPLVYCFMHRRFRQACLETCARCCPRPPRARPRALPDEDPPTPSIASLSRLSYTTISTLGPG
Format: binding. The settings on record: read-out: IC50, displacement of [125I][I-Tyr12,Leu15]gastrin; HEK293-CCK2i4svR cell membranes, 60 min at 22 °C, mean ± SD, n = 3. The gist of the method:
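Parent nonpeptidic antagonist served as reference. Stopped with ice-cold 10 mM HEPES pH 7.4/150 mM NaCl, then rapid GF/B glass-fibre filtration and gamma counting. IC50 by one-site nonlinear regression; mean ± SD, three experiments in triplicate.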
On the technique in general: Loss of bound radioactivity is the signal in a displacement assay; it reports binding, not function.

Entries after “also recorded” stand apart in the source; their conditions may differ.

On to `Nc1ncnc2c1ncn2[C@@H]1O[C@H](COP(=O)(O)OP(=O)(O)O)[C@@H](O)[C@H]1O` [ADP], for which the “agonist action on [Ca2+]i in untransfected HEK293 cells” value in experiment [1] is “did respond; also recorded: does exert an agonist action”. `CC(C)(C)C(=O)CN1C(=O)[C@H](NC(=O)Nc2cccc(C(=O)O)c2)CN(C2CCCCC2)c2ccccc21` [Z-360, 3-[[[[(3R)-5-cyclohexyl-1-(3,3-dimethyl-2-ox-obutyl)-2,3,4,5-tetrahydro-2-oxo-1H-1,5-benzodiazepin-3-yl]-amino]carbonyl]amino]benzoic acid]: on CCK2i4svR, the IC50 came to 1.57 ± 0.14 nM.

As a reminder, the IC50 is the midpoint of a concentration-inhibition curve.

For the origin of these results see PMC7429258 (Molecular pharmaceutics, 2020).
